Measurements reported in ChEMBL document CHEMBL3734658, “Ring-truncated deguelin derivatives as potent Hypoxia Inducible Factor-1α (HIF-1α) inhibitors” (Eur J Med Chem, 2015).
Active and inactive are the calls of the source. The rule behind the calls is not given here.

Key:
[1] = target: Hypoxia-inducible factor 1-alpha (Homo sapiens) (UniProt Q16665); assay: Inhibition of HIF-1alpha in human H1299 cells at 100 nM after 72 hrs subsequently incubated for 12 hrs under hypoxic conditions by Western blot assay relative to control; assay type: cell-based; settings: values are per cent of control
How it was run: (§1)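 H1299 non-small-cell lung carcinoma cells were left untreated or exposed to compound at 100 nM (or 10 nM for a follow-up subset) for 72 h. They were then held under hypoxia for 12 h, and HIF-1α protein was assessed by western blot.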

[2] = target: Hypoxia-inducible factor 1-alpha (Homo sapiens) (UniProt Q16665); assay: Inhibition of HIF-1alpha in human H1299 cells at 10 nM after 72 hrs subsequently incubated for 12 hrs under hypoxic conditions by Western blot assay relative to control; assay type: cell-based; settings: values are per cent of control; how it was run: as §1
[3] = Cytotoxicity against mouse HT22 cells assessed as cell viability at 0.1 to 10 uM; assay type: cell-based; settings: ht-22, 10 µM
[4] = target: Hypoxia-inducible factor 1-alpha (Homo sapiens) (UniProt Q16665); assay: Inhibition of HIF-1alpha in human H1299 cells after 72 hrs subsequently incubated for 12 hrs under hypoxic conditions by Western blot assay relative to control; assay type: cell-based; how it was run: as §1
[5] = Antitumor activity against human H1299 cells assessed as reduction in cell viability at 20 uM by MTT assay; assay type: functional; settings: NCI-H1299
[6] = species on record: Homo sapiens; assay: Antiangiogenic activity in human RMVEC assessed as inhibition of VEGF-induced cell proliferation under hypoxic condition at 100 nM by [3H]thymidine incorporation assay; assay type: functional
[7] = species on record: Homo sapiens; assay: Antiangiogenic activity in human RMVEC assessed as inhibition of VEGF-induced cell migration under hypoxic condition at 100 nM by transwell chamber system; assay type: functional
[8] = tested on: NCI-H1299; assay: Antitumor activity against human H1299 cells assessed as reduction in cell viability by MTT assay; assay type: functional, cell-based

Hypoxia-inducible factor 1-alpha (Homo sapiens), sequence (Q16665 whole entry, looked up): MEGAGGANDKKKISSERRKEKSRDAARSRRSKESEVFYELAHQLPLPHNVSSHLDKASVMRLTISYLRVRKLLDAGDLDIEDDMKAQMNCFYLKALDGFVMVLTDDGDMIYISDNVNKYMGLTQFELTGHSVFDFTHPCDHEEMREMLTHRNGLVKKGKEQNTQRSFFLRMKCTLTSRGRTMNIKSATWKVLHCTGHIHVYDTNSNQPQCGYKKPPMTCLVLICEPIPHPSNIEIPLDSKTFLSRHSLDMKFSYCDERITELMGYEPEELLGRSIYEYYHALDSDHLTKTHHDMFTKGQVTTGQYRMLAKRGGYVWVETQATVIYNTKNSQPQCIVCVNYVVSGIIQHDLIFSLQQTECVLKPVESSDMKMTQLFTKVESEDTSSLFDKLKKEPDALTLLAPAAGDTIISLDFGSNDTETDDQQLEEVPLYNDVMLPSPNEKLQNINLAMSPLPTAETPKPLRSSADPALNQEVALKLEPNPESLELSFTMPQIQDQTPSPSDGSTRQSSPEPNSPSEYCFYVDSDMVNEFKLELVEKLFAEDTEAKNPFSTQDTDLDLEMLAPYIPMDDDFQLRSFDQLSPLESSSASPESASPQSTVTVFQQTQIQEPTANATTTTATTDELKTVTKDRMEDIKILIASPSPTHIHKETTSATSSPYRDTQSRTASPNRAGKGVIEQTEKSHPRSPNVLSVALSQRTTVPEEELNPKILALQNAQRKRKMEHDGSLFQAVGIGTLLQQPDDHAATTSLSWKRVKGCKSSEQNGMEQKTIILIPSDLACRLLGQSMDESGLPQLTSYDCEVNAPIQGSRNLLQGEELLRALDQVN

| SMILES | response, % of control [1] [%] | other results |
| --- | --- | --- |
| COc1cc2c(cc1OC)[C@@H]1C(=O)c3ccc4c(c3O[C@@H]1CO2)C=CC(C)(C)O4 [DEGUELIN] | 64 | response, % of control [2]: 94%; Activity [3]: Toxic |
| COc1ccc(C(C)(C)C(OC(=O)C2CC2)c2ccc3c(c2OC)C=CC(C)(C)O3)c(F)c1OC (stereo not given) | 111 | – |
| COc1ccc(C(C)C(OC(N)=O)c2ccc3c(c2OC)C=CC(C)(C)O3)c(F)c1OC (stereo not given) | 48.8 | response, % of control [2]: 80.9% |
| COc1ccc(C(C)(C)C(=O)c2ccc3c(c2OC)C=CC(C)(C)O3)nc1OC | 99.9 | – |
| COc1ccc(CC(OC(C)=O)c2ccc3c(c2OC)C=CC(C)(C)O3)nc1OC (stereo not given) | 114 | – |
| COc1ccc(C(C)C(O)c2ccc3c(c2OC)C=CC(C)(C)O3)nc1OC (stereo not given) | 71.2 | – |
| COc1ccc([C@H](C)C(=O)c2ccc3c(c2OC)C=CC(C)(C)O3)nc1OC | 44.2 | response, % of control [2]: 88.4% |
| COc1ccc(CC(OC(N)=O)c2ccc3c(c2OC)C=CC(C)(C)O3)nc1OC (stereo not given) | 75 | – |
| COc1ccc(C(C)(C)C(=O)c2ccc3c(c2OC)C=CC(C)(C)O3)c(F)c1OC | 74.9 | – |
| COc1ccc([C@H](O)[C@@H](O)c2ccc3c(c2OC)C=CC(C)(C)O3)nc1OC (relative stereo) | 68.9 | – |
| COc1ccc(C(C)(C)C(OC(C)=O)c2ccc3c(c2OC)C=CC(C)(C)O3)c(F)c1OC (stereo not given) | 83.4 | – |
| COc1ccc([C@H](C)[C@H](OC(C)=O)c2ccc3c(c2OC)C=CC(C)(C)O3)c(F)c1OC (relative stereo) | 79.4 | – |
| CCC(=O)OC(c1ccc2c(c1OC)C=CC(C)(C)O2)C(C)c1ccc(OC)c(OC)c1F (stereo not given) | 63.7 | – |
| COc1ccc(CC(OC(C)=O)c2ccc3c(c2OC)C=CC(C)(C)O3)c(F)c1OC (stereo not given) | 69.3 | – |
| COc1ccc(C(C)C(O)c2ccc3c(c2OC)C=CC(C)(C)O3)c(F)c1OC (stereo not given) | 75 | – |
| CNC(=O)OC(c1ccc2c(c1OC)C=CC(C)(C)O2)C(C)c1ccc(OC)c(OC)c1F (stereo not given) | 76.5 | – |
| COc1ccc(CC(=O)c2ccc3c(c2OC)C=CC(C)(C)O3)c(F)c1OC | 67.8 | – |
| CCC(=O)OC(Cc1ccc(OC)c(OC)c1F)c1ccc2c(c1OC)C=CC(C)(C)O2 (stereo not given) | 77.3 | – |
| COc1ccc([C@H](C)[C@@H](OC(C)=O)c2ccc3c(c2OC)C=CC(C)(C)O3)c(F)c1OC (relative stereo) | 52.2 | inhibition [4]: Dose-dependent effect; response, % of control [2]: 63.2%; inhibition at 20 µM [5]: 50%; Activity [3]: Non-toxic; Activity [6]: Active; Activity [7]: Active; Activity [8]: Dose-dependent effect |
| COc1ccc(C(C)C(OC(C)=O)c2ccc3c(c2OC)C=CC(C)(C)O3)nc1OC (stereo not given) | 96.7 | – |
| COc1ccc(C(C)C(OC(=O)N(C)C)c2ccc3c(c2OC)C=CC(C)(C)O3)c(F)c1OC (stereo not given) | 64.1 | response, % of control [2]: 93.6% |
| COc1ccc(C(C)(C)C(O)c2ccc3c(c2OC)C=CC(C)(C)O3)nc1OC (stereo not given) | 69.2 | – |
| COc1ccc(CC(=O)c2ccc3c(c2OC)C=CC(C)(C)O3)nc1OC | 77.6 | – |
| COc1ccc(C(C)C(OC(=O)C2CC2)c2ccc3c(c2OC)C=CC(C)(C)O3)c(F)c1OC (stereo not given) | 35 | response, % of control [2]: 81.6%; inhibition at 20 µM [5]: 50%; Activity [8]: Dose-dependent effect |

The next lines start with results.

| response, % of control [1] [%] | SMILES | other results |
| --- | --- | --- |
| 78.5 | COc1ccc(C/C(=N\O)c2ccc3c(c2OC)C=CC(C)(C)O3)nc1OC | – |
| 64.8 | CO/N=C(/Cc1ccc(OC)c(OC)n1)c1ccc2c(c1OC)C=CC(C)(C)O2 | response, % of control [2]: 74% |
| 88.9 | COc1ccc(CC(OC(N)=O)c2ccc3c(c2OC)C=CC(C)(C)O3)c(F)c1OC (stereo not given) | – |
| 70.3 | COc1ccc(CC(OC(=O)C2CC2)c2ccc3c(c2OC)C=CC(C)(C)O3)c(F)c1OC (stereo not given) | – |
| 85.3 | COc1ccc(CC(=O)c2ccc3c(c2OC)C=CC(C)(C)O3)cc1OC | – |
| 69.5 | COc1ccc(C(C)C(OC(=O)C2CCC2)c2ccc3c(c2OC)C=CC(C)(C)O3)c(F)c1OC (stereo not given) | – |
| 134 | COc1ccc(/C=C/c2ccc3c(c2OC)C=CC(C)(C)O3)c(F)c1OC | – |
| 68.1 | COc1ccc([C@H](O)[C@@H](O)c2ccc3c(c2OC)C=CC(C)(C)O3)c(F)c1OC (relative stereo) | – |
| 88.2 | CCC(=O)OC(c1ccc2c(c1OC)C=CC(C)(C)O2)C(C)(C)c1ccc(OC)c(OC)c1F (stereo not given) | – |
| 75.2 | COc1ccc(CC(O)c2ccc3c(c2OC)C=CC(C)(C)O3)nc1OC (stereo not given) | – |
| 89.3 | COc1ccc(C(C)C(=O)c2ccc3c(c2OC)C=CC(C)(C)O3)nc1OC (stereo not given) | – |
| 113 | COc1ccc(C(C)(C)C(OC(C)=O)c2ccc3c(c2OC)C=CC(C)(C)O3)nc1OC (stereo not given) | – |
| 78.6 | COc1ccc(C(C)C(=O)c2ccc3c(c2OC)C=CC(C)(C)O3)c(F)c1OC (stereo not given) | – |
| 108 | COc1ccc(C(C)(C)C(OC(N)=O)c2ccc3c(c2OC)C=CC(C)(C)O3)nc1OC (stereo not given) | – |
| 133 | COc1ccc(/C=C/c2ccc3c(c2OC)C=CC(C)(C)O3)nc1OC | – |
| 82.1 | COc1ccc([C@H](C)C(=O)c2ccc3c(c2OC)C=CC(C)(C)O3)cc1OC | – |
| 68 | COc1ccc(C(C)(C)C(O)c2ccc3c(c2OC)C=CC(C)(C)O3)c(F)c1OC (stereo not given) | – |
| 87.9 | CCC(c1ccc(OC)c(OC)c1F)C(OC(=O)C1CC1)c1ccc2c(c1OC)C=CC(C)(C)O2 (stereo not given) | – |
| 79.2 | COc1ccc(C/C(=N/O)c2ccc3c(c2OC)C=CC(C)(C)O3)nc1OC | – |
| 74.3 | COc1ccc(CC(O)c2ccc3c(c2OC)C=CC(C)(C)O3)c(F)c1OC (stereo not given) | – |
